# Rpn11 block: blocks the human proteasome subunit Rpn11. hit rate 0.59% among 360,000. O00487. calls only at 20 µM. human 26S proteasome, Ub4-pepOG fluorescence polarization; 20S core pre-blocked with epoxomicin;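 active = inhibition at 20 µM, scaled to each plate's controls, above about 33%, limit read from the data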
# HNF4A DNA FP: change in binding of human HNF4 alpha to DNA; activity change, % at 10 µM; hit rate 0.3% among 360,000; HNF4a-FITC DNA binding, fluorescence polarization, 1 h; P41235; AID 1224865; in the data active = activity change above about 30%, passing the limit was not always enough
# Target sequence (P41235 whole entry, looked up): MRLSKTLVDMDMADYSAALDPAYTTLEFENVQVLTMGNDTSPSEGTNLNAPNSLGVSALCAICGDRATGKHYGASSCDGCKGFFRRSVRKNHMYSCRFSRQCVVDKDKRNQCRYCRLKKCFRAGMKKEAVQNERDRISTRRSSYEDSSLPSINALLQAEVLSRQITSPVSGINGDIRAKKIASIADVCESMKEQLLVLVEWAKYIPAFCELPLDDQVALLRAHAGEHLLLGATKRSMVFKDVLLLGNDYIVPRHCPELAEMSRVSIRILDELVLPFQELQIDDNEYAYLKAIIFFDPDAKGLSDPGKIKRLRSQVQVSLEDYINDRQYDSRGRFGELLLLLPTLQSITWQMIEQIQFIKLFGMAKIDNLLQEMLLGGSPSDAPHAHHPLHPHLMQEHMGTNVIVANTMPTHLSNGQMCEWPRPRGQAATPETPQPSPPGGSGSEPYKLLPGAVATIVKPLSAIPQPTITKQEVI
# TPT1 inh: C. albicans TPT1 enzyme inhibition; AID 1962; hit rate 0.81% among 300,000; inhibition, % at 5 µM; recombinant caTPT1, FP RNA substrate dephosphorylation;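 active = inhibition above the mean of all tested compounds plus 3 SD, set per screening campaign, cut at about 24% in these data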;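 also: plate controls were DMSO alone for no effect and ferristatin control at 100 nM for full effect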
# CSN deneddyl inh: blocks human CSN-mediated cullin deneddylation; Q92905; Purified CSN, SCF-Nedd8-OG deneddylation, fluorescence polarization; inhibition, % at 12.5 µM; hit rate 0.38% among 360,000;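 active = pattern-corrected inhibition above about 35%, with an unprinted fluorescence ratio check between 0.5 and 1.5, limit read from the data, passing the limit was not always enough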;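 also: 0% = enzyme with substrate and 100% = substrate without enzyme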
#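 Assay system: Purified human Csn5 enzyme expressed in HEK293T cells | Amount: Enzyme 0.24 nM | Measured by: Fluorescence polarization readout | Medium: Tris/NaCl/DTT buffer, pH 7.5 | Compound dosing: One concentration, 12.5 µM, 0.25% DMSO | Times: 90 min incubation of compound, enzyme and substrate at room temperature | Control set: no-enzyme wells high, enzyme-with-substrate wells low | Read-out: % inhibition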
# Rpn11 inh conf: confirmation of human proteasome Rpn11 inhibitors; shares compounds with Rpn11 block; purified human 26S proteasome, Ub4-pepOG fluorescence polarization; proteasome pretreated with epoxomicin; inhibition, % at 20 µM; hit rate 29% among 1,900; AID 602318
# MMP-2 counter: blocks human MMP-2, flagging nonselective RPN11 hits; shares compounds with Rpn11 block; recombinant MMP-2, FRET peptide cleavage fluorescence; inhibition, % at 20 µM; hit rate 4% among 1,900;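 also: human MMP-2 activated beforehand with APMA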
# Thrombin FP: thrombin (bovine) inhibition counter-screen; AID 602333; bovine thrombin cleavage of Ub4-pepOG, fluorescence polarization; shares compounds with Rpn11 block; inhibition, % at 20 µM; hit rate 13% among 1,900;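 active = mean inhibition at least 40% at 20 µM, or signal 3 deviations below plate average, so some actives read negative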;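 also: plate controls were thrombin with DMSO for no effect and buffer wells lacking thrombin for full effect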
# Starred values were filed as active, the others as inactive; i = inactive; . = not tested or not shown; + = active, no number. Compounds with a hit are over-represented: about 1.5% of the library has one in this group of screens. Rule as the data show it, unless noted: active = inhibition above about 40%; inactive = the rest.
SMILES,Rpn11 block,HNF4A DNA FP,TPT1 inh,CSN deneddyl inh,Rpn11 inh conf,MMP-2 counter,Thrombin FP
Cc1ccc(-c2c(C#N)c(N)n3c(nc4ccccc43)c2C#N)cc1,+,10,22,16,63*,3,82*
Cc1ccc(N(C)S(=O)(=O)c2cccc(C(=O)NCCCN3CCCC3=O)c2)cc1,i,-1,.,4,.,.,.
O=[N+]([O-])c1ccc2c([N+](=O)[O-])ccc3c2c1CC3,i,-15,.,-3,.,.,.
COc1ccc(C(=O)NCC(C)NC(=O)c2ccc(OC)c(OC)c2)cc1OC (centres undefined),i,2,0,1,.,.,.
O=C(NC1CCCCC1)c1cc(S(=O)(=O)N2CCN(c3ccccc3)CC2)ccc1Cl,i,2,.,2,.,.,.
C=CCn1c2ccccc2c2nnc(SCC(N)=O)nc21,+,4,0,-3,-4,-30,-1
O=c1[nH]c(C(Cl)Cl)nc2sc3c(c12)CCN(Cc1ccccc1)C3,i,-18,10,-4,.,.,.
COc1ccc(-c2ccc(/C=C3/C(=N)N4C=CSC4=NC3=O)o2)c([N+](=O)[O-])c1,+,2,15,-2,3,-13,13
Cc1ccc(C(=O)OC(C)C(=O)Nc2ccc(Cl)cn2)s1 (centres undefined),i,-1,.,-2,.,.,.
O=C(NCc1ccccc1)C(c1ccc(C(F)(F)F)cc1)n1c(=O)c(-c2ccco2)nc2ccccc21 (centres undefined),.,11,.,24,.,.,.
CCOc1ccc(S(=O)(=O)N2CCCCC2)cc1NC(=O)C1CSC2(C)CCC(=O)N12 (centres undefined),i,2,-5,0,.,.,.
COc1cccc(-c2cc(C(=O)Nc3cc(C)on3)no2)c1,+,-5,0,8,31,32,-7
COc1cc(/C=N/OCC(=O)Nc2cc(C)cc(C)c2)ccc1OCc1ccc(Cl)cc1,+,7,4,-2,29,-29,-1
N#Cc1cc(C(=O)c2cc(Br)ccc2O)cn(Cc2ccccc2)c1=O,+,18,16,7,13,0,18
CNc1cncc(-c2ccc(O)cc2C)n1,i,0,.,-6,.,.,.
N#C/C(=C\c1ccc(Cl)cc1)c1nc(-c2ccco2)cs1,i,-2,7,-12,.,.,.
C#CCOCCOCCOCCNc1nc(N2CCN(C(=O)CCCCCCCCCCNC(=O)[C@H]([C@@H](C)CC)n3cc(CCCCN=C(N)N)nn3)CC2)nc(N2CCN(C(=O)CCCCCCCCCCNC(=O)[C@@H]([C@H](C)O)n3cc(C)nn3)CC2)n1,+,186,3,97*,15,-14,20
CCOc1ccc2nc(N3C(=O)CNC3=S)sc2c1,i,-1,0,1,.,.,.
COc1ccc(C=C2SC(=S)N(CCCC(=O)Nc3ccc(C(=O)O)c(O)c3)C2=O)cc1OC,+,23,.,9,97*,-30,79*
Cc1cc(N)c(NC2=CC(=O)CC(C)(C)C2)cc1C,+,-27,-1,-5,8,-9,3
COc1cccc(CN2c3ccc(Br)cc3C(=O)CS2(=O)=O)c1,+,2,.,2,-5,-25,-10
Cn1c2ccccc2c2cc(C(=O)OCC(=O)N3CC(=O)Nc4ccccc43)sc21,+,28,12,1,121*,-21,88*
C=CCn1nc([N+](=O)[O-])nc1Sc1cccc2cccnc12,+,-5,3,-14,28,3,-15
N=C1/C(=C\c2ccc(OC(=O)c3ccco3)cc2)C(=O)N=C2SC=NN12,i,3,.,-5,.,.,.
CC(=O)n1nc2nc(C)cc(C)c2c1N,i,-1,-5,-1,.,.,.
CN(C)S(=O)(=O)c1ccc(C(=O)NCc2nc3ccccc3s2)cc1,+,-29,2,-6,5,-13,-13
Cc1sc(NC(=O)c2cccs2)c(C(=O)OC(C)C)c1C,+,-5,0,-8,-2,-35,-4
O=c1c2c(nc3cc(-c4ccccc4Cl)[nH]n13)CCS2,+,-5,-1,81*,12,0,10
